Experiments:
Homo sapiens [1] = experiment: Toxicity in healthy human assessed as headache at 400 mg BID, po administered as suspension for 7 days; type: organism-based; settings: in vivo, 168 h
Outline: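 Healthy volunteers (n = 12) took oral posaconazole suspension (40 mg/ml) for 7 days in a four-way randomized crossover with a 14- to 21-day washout. Subjects stayed fasted throughout, with nonfat snacks up to 800 cal/day allowed. Where given, Boost was taken with each dose. Safety covered adverse events, vital signs, clinical labs and 12-lead ECG, with AEs tabulated by body system and severity per treatment.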

Homo sapiens [2] = experiment: Toxicity in healthy human assessed as dizziness at 400 mg administered as single dose suspension coadministered with nutritional supplement; type: organism-based; settings: in vivo
Outline: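 Three-way randomized crossover in 13 healthy volunteers with a 7- to 10-day washout. Each period was one 400-mg oral posaconazole suspension dose with a nutritional supplement. Metoclopramide 10 mg was given orally three times daily on the day before and the day of dosing; loperamide was a single 4 mg. Safety was assessed from adverse events, tabulated by body system and severity per treatment.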

Homo sapiens [3] = experiment: Toxicity in healthy human assessed as adverse events at 400 mg administered as single dose suspension coadministered with nutritional supplement and 10 mg metoclopramide; type: organism-based; settings: in vivo
Outline: (§1)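 Healthy volunteers monitored for adverse events, vital signs, clinical laboratory values and 12-lead ECG. Adverse events tabulated by body system or organ class and severity and summarized by treatment across the crossover regimens.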

[4] = AUC in healthy human at 400 mg administered as single dose suspension coadministered with nutritional supplement and 10 mg metoclopramide; type: ADME, organism-based; settings: plasma
Outline: (§2)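 A three-way crossover in 13 healthy subjects gave one 400 mg oral suspension dose with a nutritional supplement, either alone, with metoclopramide 10 mg orally three times daily on the day before and the day of dosing, or with a single 4 mg dose of loperamide. Plasma was taken 0–168 h for LC-MS/MS. Analysis was noncompartmental.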

[5] = Apparent volume of distribution in fasted healthy human at 400 mg administered as single dose suspension after 20 mins after consumption of high fat meal; type: ADME, organism-based; settings: in vivo, po
Outline: (§3)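 In a crossover of 12 healthy subjects, each took a single 400 mg oral suspension dose 5 min before, midway through (about 10 min into a 20-min meal), or 20 min after a high-fat meal of about 50 g fat. Plasma was drawn 0–168 h and measured by LC-MS/MS. Parameters are noncompartmental, with AUC to the last measurable time.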

[6] = AUC in healthy human at 400 mg administered as single dose suspension coadministered with nutritional supplement; type: ADME, organism-based; settings: plasma; outline: as §2
[7] = Half life in fasted healthy human at 400 mg administered as single dose suspension after 20 mins after consumption of high fat meal; type: ADME, organism-based; settings: in vivo
Outline: (§4)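 Single oral suspension dose in healthy volunteers while fasting, 5 min before, midway through (about 10 min into a 20-min meal), or 20 min after a high-fat meal (approx 50 g fat); four-way crossover, 7–10-day washout. Plasma 0–168 h by LC-MS/MS (LLOQ 5.00 ng/ml). t1/2 = ln(2)/K; Tmax median.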

[8] = Half life in fasted healthy human at 400 mg administered as single dose suspension 5 mins before consumption of high fat meal; type: ADME, organism-based; settings: in vivo; outline: as §4
[9] = Tmax in fasted healthy human at 200 mg QID, po administered as suspension for 7 days; type: ADME, organism-based; settings: in vivo
Outline: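 Healthy volunteers given oral suspension (40 mg/ml) for 7 days, fasted or with nutritional supplement (Boost); four-way crossover, 14–21-day washout, nonfat snacks ≤800 cal/day allowed. On day 7 only the morning dose was given; plasma sampled predose to 168 h after it. LC-MS/MS (LLOQ 5.00 ng/ml). t1/2 = ln(2)/K from log-linear terminal slope; Tmax as median.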

[10] = Half life in healthy human at 400 mg administered as single dose suspension coadministered with nutritional supplement; type: ADME, organism-based; settings: in vivo
Outline: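 Single oral suspension dose with nutritional supplement, alone or with metoclopramide 10 mg orally three times daily on the day before and the day of dosing; three-way crossover, 7–10-day washout. EDTA plasma predose to 168 h, LC-MS/MS (LLOQ 5.00 ng/ml). t1/2 = ln(2)/K from terminal slope; Tmax median.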

Homo sapiens [11] = experiment: Toxicity in healthy human assessed as asthenia at 200 mg QID, po administered as suspension for 7 days; type: organism-based; settings: in vivo, 168 h; outline: as §1
[12] = Apparent total body clearance in fasted healthy human at 400 mg administered as single dose suspension 5 mins before consumption of high fat meal; type: ADME, organism-based; settings: in vivo; outline: as §3
[13] = Half life in fasted healthy human at 400 mg administered as single dose suspension coadministered with acidic carbonated beverage and proton pump inhibitor; type: ADME, organism-based; settings: in vivo
Outline: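 Single oral suspension dose in fasting healthy volunteers, alone, with 12 oz ginger ale, after esomeprazole 40 mg once each morning days −2 to 1, or both; four-way crossover, 7–10-day washout. EDTA plasma 0–168 h. LC-MS/MS (LLOQ 5.00 ng/ml). t1/2 = ln(2)/K from terminal log-linear regression; Tmax median.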

Homo sapiens [14] = experiment: Toxicity in healthy human assessed as adverse events at 400 mg administered as single dose suspension coadministered with acidic carbonated beverage and proton pump inhibitor; type: organism-based; set-up: scale not given: the % may be the effect or the level left; settings: in vivo; outline: as §1
[15] = Apparent total body clearance in fasted healthy human at 400 mg administered as single dose suspension; type: ADME, organism-based; settings: in vivo
Homo sapiens [16] = experiment: Apparent total body clearance in healthy human at 400 mg BID, po administered as suspension for 7 days coadministered with nutritional supplement; type: ADME, organism-based; settings: in vivo, 168 h
Outline: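 Twelve healthy subjects took oral suspension for 7 days as 400 mg BID or 200 mg QID, either fasting or with a Boost-type nutritional supplement, in a crossover with 14–21 day washouts. Nonfat snacks of 800 cal/day or less were allowed. Plasma was sampled 0–168 h after the day-7 morning dose only and analysed by LC-MS/MS. AUC is AUC_τ, normalized to dose.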

SMILES: CC[C@@H]([C@H](C)O)n1ncn(-c2ccc(N3CCN(c4ccc(OC[C@@H]5CO[C@@](Cn6cncn6)(c6ccc(F)cc6F)C5)cc4)CC3)cc2)c1=O [POSACONAZOLE]
- Activity (Homo sapiens [1]): 25%
- Activity (Homo sapiens [2]): 15%
- Activity (Homo sapiens [3]): 38%
- AUC [4]: 7390 ng·h/mL
- Vd/F [5]: 757 L
- AUC [6]: 8960 ng·h/mL
- half-life [7]: 22.6 h
- half-life [8]: 23.9 h
- Tmax [9]: 4 h
- half-life [10]: 24.3 h
- Activity (Homo sapiens [11]): 25%
- CL/F [12]: 957 mL/min
- half-life [13]: 27.8 h
- Activity (Homo sapiens [14]): 25%
- CL/F [15]: 1830 mL/min
- CL/F (Homo sapiens [16]): 33.9 L/h

Source: ChEMBL document CHEMBL1671645, “Pharmacokinetics and absorption of posaconazole oral suspension under various gastric conditions in healthy volunteers” (Antimicrob Agents Chemother, 2009)
